Screens as filed in PubChem.
This excerpt belongs to a sample that is enriched for hits.
HUVEC prolif 384: blocks proliferation of human endothelial cells. viability, % at 10 µM (by protocol). HUVEC proliferation, CellTiter-Glo luminescence, 72 h; hits give low values. 86,000 compounds, 1.1% hits;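 active means viability at or below 30%; inactive means viability above 30%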
HCT116 bCat-KO: beta-catenin-lacking colon tumor cell growth suppression; 140,000 compounds, 1.5% hits; viability, % at 10 µM; HCT116 beta-catenin knockout viability, CellTiter-Glo, 60 h; hits give low values;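 active means viability at or under a set limit, the compound median less 4 SD, cut at about 6% in these data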
Fibroblast inh: blocks proliferation of human lung fibroblasts | LL 47 human lung fibroblast viability, ATP luminescence; hits give low values | viability, % at 10 µM | 85,000 compounds, 1.1% hits | AID 719;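 active means viability at or below 50% in the single dose screen; inactive means viability above 50%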;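 further: compound exposure lasted 72 h before the ATP readout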
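Assay system: human lung fibroblast line LL 47, low passage. Input: 1,150 fibroblasts seeded per well. Times: overnight cell rest, 72 h compound treatment at 37 °C. Evaluation: % viability of median cell-only signal. Technique: luminescent ATP detection, CellTiter-Glo. Control set: cell-only wells, no compound.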
H69AR inhibit: growth inhibitors of human H69AR lung tumor cells | H69AR lung tumor viability, ATP luminescence, 72 h; hits give low values | viability, % at 10 µM | 85,000 compounds, 6% hits | AID 598;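 active means viability at or below 40%; inactive means viability above 40%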;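 further: multidrug resistant small cell line overexpressing MRP-1 efflux transporter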
HCT116 PTEN-null: suppresses growth of cells with PTEN deletion. HCT116 PTEN-null viability, CellTiter-Glo, 60 h; hits give low values. 140,000 compounds, 1.2% hits. viability, % at 10 µM;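 active means viability at or below a set limit, 4 SD under the median of all tested compounds, cut at about 3.7% in these data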;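 further: PTEN knockout HCT116 line with beta catenin targeted HCT116 as companion control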
Large screens that a line does not name were inactive.

O=c1cc(-c2ccccc2)[nH]c2ccccc12	H69AR inhibit 31.0
COc1ccccc1N1CCN(C2CCN(C(=O)c3cccs3)CC2)CC1	none
CCOc1ccc(C(=O)c2ccc(OCC)c(N)c2)cc1N	H69AR inhibit 13.3
CCc1ccc(C(=O)Cn2ncc(Cl)c(Cl)c2=O)cc1	HUVEC prolif 384 6.8, HCT116 bCat-KO 4.8, Fibroblast inh 29, H69AR inhibit 6.1, HCT116 PTEN-null 3.0
O=C(Cc1ccc(Cl)cc1)Oc1cccc2cccnc12	HCT116 bCat-KO 4.2, HCT116 PTEN-null 3.0 (no result: HUVEC prolif 384, Fibroblast inh, H69AR inhibit)
Nc1nc2ccc(S(=O)(=O)N3CCCCC3)cc2s1	Fibroblast inh 47.4, H69AR inhibit 0.7
CCCCOC(=O)Cn1c(=N)n(CCN2CCOCC2)c2ccccc21	none (no result: HCT116 bCat-KO, HCT116 PTEN-null)
Cn1c(C(=O)OC(C(=O)NC2CCCC2)c2ccncc2)cc2sccc21 (configuration not stated)	none
COC(=O)c1sccc1NC(=O)c1cc(-c2cccc(C)c2)nc2ccccc12	HCT116 bCat-KO 2.0, HCT116 PTEN-null 0.8 (no result: HUVEC prolif 384, Fibroblast inh, H69AR inhibit)
COc1ccc(NC(=O)CN2C(=O)c3cccc4cccc2c34)cc1OC	none
O=C(Oc1ccccc1)c1cccc2cccnc12	HCT116 bCat-KO 3.3, Fibroblast inh 35.6, H69AR inhibit 0.8, HCT116 PTEN-null 1.7
CC(C)Cn1c(N)c(C(=O)NCCN2CCOCC2)c2nc3ccccc3nc21	none
O=C(CSc1ccc2nnc(-c3ccncc3)n2n1)N1CCc2ccccc21	none (no result: HCT116 bCat-KO, HCT116 PTEN-null)
Cc1ccsc1/C=C/C1=Cc2c(sc(NC(=O)CSc3n[nH]c(N)n3)c2C#N)C(C)(C)C1	HUVEC prolif 384 15, H69AR inhibit 1.7
CCOc1ccc(C(=O)Nc2cc(-c3nc4ccccc4[nH]3)ccc2Cl)cc1[N+](=O)[O-]	HCT116 bCat-KO 1.2, HCT116 PTEN-null 1.2 (no result: HUVEC prolif 384, Fibroblast inh, H69AR inhibit)
COc1ccc(C)cc1NC(=O)CN1C(=O)c2cccc3cccc1c23	H69AR inhibit 27.5
O=C(Nc1c(Cl)cc(Cl)cc1C(=O)NCCN1CCOCC1)c1ccc(Cl)cc1Cl	none
CC(=O)OCCNc1cc(N2CCN(C)CC2)c2noc3c2c1C(=O)c1ccccc1-3	none (no result: HUVEC prolif 384, Fibroblast inh, H69AR inhibit)
Cc1ccc2c(c1)NC(=O)C(CC(=O)NCCCN1CCCCC1)O2 (configuration not stated)	none
CC(C)(C)OC(=O)COc1cc(OCC(=O)OC(C)(C)C)c2c(=O)cc(-c3ccccc3)oc2c1	HCT116 bCat-KO 1.5, HCT116 PTEN-null 1.7 (no result: HUVEC prolif 384, Fibroblast inh, H69AR inhibit)
COC(C#CCCN(C)C)(c1ccccc1)c1ccccc1	none (no result: HUVEC prolif 384, Fibroblast inh, H69AR inhibit)
OC(CNCC1CCCO1)Cn1c2ccc(Cl)cc2c2cc(Cl)ccc21 (configuration not stated)	HUVEC prolif 384 2.2, HCT116 bCat-KO 1.5, Fibroblast inh 2.4, H69AR inhibit 1.0, HCT116 PTEN-null 2.1
C=C(C)C1Cc2c(C)nn(-c3nc(C)cc(C)n3)c2C1 (configuration not stated)	H69AR inhibit 3.2
CC1(C)Cc2ccccc2-c2nc(NCCCO)n(-c3ccccc3)c(=O)c21	none
Cc1nc(N/C(N)=N/S(=O)(=O)c2ccc([N+](=O)[O-])cc2)nc2ccccc12	none (no result: HUVEC prolif 384, Fibroblast inh, H69AR inhibit)
Nc1nc(NC(=O)c2cccc(S(=O)(=O)N3CCCCCC3)c2)nc(-c2ccccc2)n1	Fibroblast inh 25, H69AR inhibit 5.3
COc1cccc(C2=NOC(C(=O)NCc3ccco3)C2)c1 (configuration not stated)	H69AR inhibit 36
CCOC(=O)c1c(-c2cccs2)csc1NC(=O)c1ccco1	none
CCCCCCCCc1nnc(NC(=O)c2ccco2)s1	none
O=C(Nc1ccc(Cl)cc1C(=O)NCCN1CCOCC1)c1ccc(Cl)cc1Cl	H69AR inhibit 38
Cc1ccc(S(=O)(=O)N(C)C)cc1-n1c(SCC(=O)Nc2ccc(F)c(F)c2F)nc2ccccc2c1=O	none (no result: HUVEC prolif 384, Fibroblast inh, H69AR inhibit)
c1ccc2c(-c3ccncc3)c[nH]c2c1	none
COc1ccc(NC(=O)C2CC(=O)N(C)C(=Nc3ccc4c(c3)OCO4)S2)cc1 (configuration not stated)	H69AR inhibit 30.0
COc1cc(C2C3CN(C)CC=C3C(C#N)=C(N)C2(C#N)C#N)ccc1OC(C)C (configuration not stated)	H69AR inhibit 35.5
COC(=O)CSc1nc(N)c2c3c(sc2n1)CCCC3	none
O=S(=O)(c1ccc(S(=O)(=O)N2CCCC3(CCCCC3)C2)cc1)N1CCCCC1	H69AR inhibit 35
CN(C)c1ccc(/C=C/c2cc[n+](C)cc2)cc1	none
CC1CCCN(C(=S)NCc2ccccc2)C1 (configuration not stated)	none (no result: HUVEC prolif 384, Fibroblast inh, H69AR inhibit)
Cc1cccc(OCC(=O)O/N=C(\N)Cc2ccc(Cl)cc2)c1	none
COCCCNC(=O)c1c(N)n(-c2ccc3c(c2)OCO3)c2nc3ccccc3nc12	H69AR inhibit 28
CCc1cc(SC#N)cc(CC)c1NC(=O)CCl	HCT116 bCat-KO 1.9, HCT116 PTEN-null 1.6 (no result: HUVEC prolif 384, Fibroblast inh, H69AR inhibit)
COc1cccc(/C(O)=C/c2nc3ccc(C(=O)NCCc4ccc(Cl)cc4)cc3[nH]c2=O)c1	HCT116 bCat-KO 1.5, HCT116 PTEN-null 1.2 (no result: HUVEC prolif 384, Fibroblast inh, H69AR inhibit)
CCC1CCC(c2nnc(-c3ccc([N+](=O)[O-])cc3)o2)CC1 (configuration not stated)	none (no result: HUVEC prolif 384, Fibroblast inh, H69AR inhibit)
O=C(Nc1ccc(Cl)c(Cl)c1)OCCNC(=O)c1cccc(Cl)c1	none
O=C(c1ccc2snnc2c1)N1CCSCC1	H69AR inhibit 35 (no result: Fibroblast inh)
O=C(NNC(=O)c1cccs1)c1ccc(Cl)c(Cl)c1	none (no result: HUVEC prolif 384, Fibroblast inh, H69AR inhibit)
COc1cccc(-c2nnc(NC(=O)C(C)C)o2)c1	none
O=C(Oc1ccc(NC2=C(Cl)C(=O)c3ccccc3C2=O)cc1)c1ccc([N+](=O)[O-])cc1	HCT116 bCat-KO 0.9, HCT116 PTEN-null 1.1 (no result: HUVEC prolif 384, Fibroblast inh, H69AR inhibit)
Cc1nc2c(ccc3nc(NC(=O)c4ccc(S(=O)(=O)N(C)C)cc4)sc32)s1	H69AR inhibit 35.2
Cc1cccc(-c2nnc(SCC#N)n2-c2cccc(Cl)c2)c1	none
CCCC/C(C)=N/NC(=O)C(=O)NCCc1ccccc1	none (no result: HUVEC prolif 384, Fibroblast inh, H69AR inhibit)
CC(=O)Nc1ccc(N=Cc2ccc[nH]2)cc1	none (no result: HUVEC prolif 384, Fibroblast inh, H69AR inhibit)
O=C(Oc1c(Cl)cc(Cl)c2cccnc12)N1CCCCC1	none
CCc1cc(C(=O)COc2ccccc2F)c(O)cc1O	none
Cn1c(=O)n(CCc2ccccc2)c(=O)c2c1nc1n2CCCN1CCc1ccccc1	HUVEC prolif 384 3.7, Fibroblast inh 46
N#Cc1ccccc1NC(=O)c1ccccc1OCC(=O)Nc1ccc2c(c1)oc1ccccc12	H69AR inhibit 3.9 (no result: HCT116 bCat-KO, HCT116 PTEN-null)
COc1nnnc2c1sc1nc(N3CCOCC3)c3c(c12)CC(C)(C)OC3	none (no result: HCT116 bCat-KO, HCT116 PTEN-null)
CC1(C)Cc2c(c(N3CCOCC3)nc3snc(N)c23)CO1	HCT116 bCat-KO 1.9, Fibroblast inh 3.5, HCT116 PTEN-null 1.9
COc1ccc(CNC(NC(=O)c2ccccc2)(C(F)(F)F)C(F)(F)F)cc1	none (no result: HUVEC prolif 384, Fibroblast inh, H69AR inhibit)
O=C(CCSc1nnc(-c2ccncc2)o1)Nc1cccc2ccccc12	H69AR inhibit 36.9
COc1ccc(COC(=O)NNC(=O)c2ccccc2Cl)cc1	none
